Laboratory results from ChEMBL document CHEMBL4706538, “Novel pleuromutilin derivatives with substituted 6-methylpyrimidine: Design, synthesis and antibacterial evaluation” (2020).
Values after ≈ are worked out from the molar mass of the structure shown. Active and inactive are the calls of the source. The calls are words filed in the database; no cut-off is given here.

What was measured:
Staphylococcus aureus [1] = test: Antibacterial activity against Staphylococcus aureus ATCC 25923 measured after 18 to 24 hrs by microtiter dilution method; type: functional; details: time 18-24 hrs
How it was run: (§1)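 Compounds were taken up in 25% DMSO at 64 μg/mL and serially diluted two-fold in water (11 dilutions). Log-phase bacteria grown in MHB were diluted to 10^5-10^6 CFU/mL and mixed 1:1 with the dilutions. Plates were incubated at 37 °C for 18-24 h. MIC was the lowest concentration giving no growth by OD492, averaged over three independent experiments.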

[2] = tested on: Staphylococcus epidermidis; test: Antibacterial activity against Staphylococcus epidermidis ATCC 51625 measured after 18 to 24 hrs by microtiter dilution method; type: functional; details: time 18-24 hrs; how it was run: as §1
Staphylococcus aureus [3] = test: Antibacterial activity against Staphylococcus aureus BNCC 337371 measured after 18 to 24 hrs by microtiter dilution method; type: functional; details: time 18-24 hrs; how it was run: as §1
[4] = tested on: Streptococcus dysgalactiae; test: Antibacterial activity against Streptococcus dysgalactiae measured after 18 to 24 hrs by microtiter dilution method; type: functional; details: time 18-24 hrs; how it was run: as §1
Streptococcus agalactiae = test: Antibacterial activity against Streptococcus agalactiae measured after 18 to 24 hrs by microtiter dilution method; type: functional; details: time 18-24 hrs; how it was run: as §1
Enterococcus faecalis = test: Antibacterial activity against Enterococcus faecalis measured after 18 to 24 hrs by microtiter dilution method; type: functional; details: time 18-24 hrs; how it was run: as §1
Pasteurella multocida = test: Antibacterial activity against Pasteurella multocida CVCC 1659 measured after 18 to 24 hrs by microtiter dilution method; type: functional; details: time 18-24 hrs; how it was run: as §1
Escherichia coli = test: Antibacterial activity against Escherichia coli CICC 10389 measured after 18 to 24 hrs by microtiter dilution method; type: functional; details: time 18-24 hrs; how it was run: as §1
Staphylococcus aureus [5] = test: Bacteriostatic activity against Staphylococcus aureus BNCC 337371 assessed as reduction in bacterial load incubated for 2 to 24 hrs prior to 10 fold dilution followed by replating on MH agar plate and measured after 24 hrs by time-kill assay; type: functional, organism-based; details: time 2-24 hrs
How it was run: (§2)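 MRSA-337371 was grown in Mueller-Hinton broth at 37 °C for 6 h with shaking, then diluted to about 6×10^5 CFU/mL. It was exposed to 0.5, 1, 2 and 4× MIC. Samples taken at 0, 2, 4, 6, 8, 12 and 24 h were serially diluted 10-fold in 0.9% saline and plated on MH agar at 37 °C for 24 h. Colonies were counted as log10 CFU/mL, in triplicate.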

Staphylococcus aureus [6] = test: Bacteriostatic activity against Staphylococcus aureus BNCC 337371 assessed as reduction in bacterial load at 2 to 4 times MIC incubated for 8 hrs prior to 10 fold dilution followed by replating on MH agar plate and measured after 24 hrs by time-kill assay relative to control; type: functional; details: time 32 hrs; how it was run: as §2
Staphylococcus aureus [7] = test: Antibacterial activity against Staphylococcus aureus BNCC 337371 infected in ip dosed Kunming mouse assessed as increase in mouse survival measured after 7 days; type: functional; details: for ED50: BNCC 337371, ip, 168 h, time 7 day; for Activity: time 7.0 day
How it was run: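 Neutropenic 6-8 week Kunming mice (cyclophosphamide 150 mg/kg ip for four days, then 100 mg/kg one day before inoculation) were infected ip with 0.5 mL MRSA-337371 at 10^8 CFU/mL. About 1 h later they were dosed ip at 5, 8, 15, 25 or 40 mg/kg in DMSO:Tween-80:water 0.5:0.5:9 (10 per group). Mice were observed twice daily, survival was read at day 7, and ED50 was calculated by the Bliss method.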

Staphylococcus aureus [8] = test: Antibacterial activity against Staphylococcus aureus BNCC 337371 infected in Kunming mouse assessed as reduction in bacterial load in lung at 20 to 40 mg/kg, ip measured after 2 days by colony counting method; type: functional, organism-based; details: dose 20-40 mg/kg, time 2.0 day
How it was run: (§3)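 Kunming mice (SPF, 6-8 weeks) were made neutropenic with ip cyclophosphamide, 150 mg/kg for four days and 100 mg/kg one day before infection. They were infected ip with 0.5 mL of MRSA-337371 at 10^8 CFU/mL. About 1 h later, compound was given ip in 0.5 mL vehicle (DMSO:Tween-80:water 0.5:0.5:9). After 2 d of treatment, lung, kidney and liver were weighed, homogenized in saline, diluted 10-fold, plated on MH agar at 37 °C for 24 h in triplicate, and expressed as CFU/g.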

Staphylococcus aureus [9] = test: Antibacterial activity against Staphylococcus aureus BNCC 337371 infected in Kunming mouse assessed as reduction in bacterial load in kidney at 20 to 40 mg/kg, ip measured after 2 days by colony counting method; type: functional, organism-based; details: dose 20-40 mg/kg, time 2.0 day; how it was run: as §3
Staphylococcus aureus [10] = test: Antibacterial activity against Staphylococcus aureus BNCC 337371 infected in Kunming mouse assessed as reduction in bacterial load in liver at 20 to 40 mg/kg, ip measured after 2 days by colony counting method; type: functional, organism-based; details: dose 20-40 mg/kg, time 2.0 day; how it was run: as §3
Staphylococcus aureus [11] = test: Antibacterial activity against Staphylococcus aureus BNCC 337371 infected in Kunming mouse assessed as reduction in lung tissue damage at 20 to 40 mg/kg, ip measured after 2 days by H and E staining based light microscopic analysis; type: functional, organism-based; details: dose 20-40 mg/kg, time 2.0 day
How it was run: (§4)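 In neutropenic Kunming mice infected ip with MRSA-337371 and treated ip, lungs were taken after 2 d of treatment. They were fixed in 10% buffered formalin, embedded in paraffin, cut into 4 μm sections, stained with H&E and examined by light microscopy against normal and untreated infected groups.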

Staphylococcus aureus [12] = test: Antibacterial activity against Staphylococcus aureus BNCC 337371 infected in Kunming mouse assessed as reduction in inflammatory cell infiltration in pulmonary interstitium at 40 mg/kg, ip measured after 2 days by H and E staining based light microscopic analysis; type: functional, organism-based; details: time 2.0 day; how it was run: as §4
Staphylococcus aureus [13] = test: Antibacterial activity against Staphylococcus aureus BNCC 337371 infected in Kunming mouse assessed as thickening of alveolar septum and wall at 20 mg/kg, ip measured after 2 days by H and E staining based light microscopic analysis; type: functional, organism-based; details: time 2.0 day; how it was run: as §4
Staphylococcus aureus [14] = test: Antibacterial activity against Staphylococcus aureus BNCC 337371 infected in Kunming mouse assessed as bacterial load in lung at 20 to 40 mg/kg, ip measured after 2 days by colony counting method (reference value: 4.8 log10CFU/ml); type: functional; details: dose 20-40 mg/kg; time 2 day; how it was run: as §3
Staphylococcus aureus [15] = test: Antibacterial activity against Staphylococcus aureus BNCC 337371 infected in Kunming mouse assessed as reduction in infiltration of neutrophils cells at 20 to 40 mg/kg, ip measured after 2 days by H and E staining based light microscopic analysis; type: functional, organism-based; details: dose 20-40 mg/kg, time 2.0 day; how it was run: as §4
Staphylococcus aureus [16] = test: Antibacterial activity against Staphylococcus aureus BNCC 337371 infected in Kunming mouse assessed as reduction in local congestion in lung at 20 to 40 mg/kg, ip measured after 2 days by H and E staining based light microscopic analysis; type: functional, organism-based; details: dose 20-40 mg/kg, time 2.0 day; how it was run: as §4

Row | SMILES | MIC (Staphylococcus aureus [1]) | MIC [2] | MIC (Staphylococcus aureus [3]) | MIC [4] | MIC (Streptococcus agalactiae) | MIC (Enterococcus faecalis) | MIC (Pasteurella multocida) | MIC (Escherichia coli) | Activity (Staphylococcus aureus [5]) | fold change (FC) (Staphylococcus aureus [6]) | ED50 (Staphylococcus aureus [7]) | Activity (Staphylococcus aureus [7]) | Activity (Staphylococcus aureus [10]) | also measured
1 | C=C[C@]1(C)C[C@@H](OC(=O)CSc2nc(C)cc(N3CCCC3)n2)[C@@]2(C)[C@H](C)CC[C@]3(CCC(=O)[C@H]32)[C@@H](C)[C@@H]1O | 0.06 µM (≈ 0.0333 µg/mL) | 0.11 µM (≈ 0.0611 µg/mL) | 0.06 µM (≈ 0.0333 µg/mL) | 0.06 µM (≈ 0.0333 µg/mL) | 0.06 µM (≈ 0.0333 µg/mL) | 14.4 µM (≈ 8.01 µg/mL) | 14.4 µM (≈ 8.01 µg/mL) | > 57.6 µM | Dose-dependent effect | >=2 | 18 mg/kg | Dose-dependent effect | inactive | Activity (Staphylococcus aureus [8]): Active; Activity (Staphylococcus aureus [9]): Active; Activity (Staphylococcus aureus [11]): Active; Activity (Staphylococcus aureus [12]): Active; Activity (Staphylococcus aureus [13]): Active
2 | C=C[C@]1(C)C[C@@H](OC(=O)CSc2nc(C)cc(N3CCOCC3)n2)[C@@]2(C)[C@H](C)CC[C@]3(CCC(=O)[C@H]32)[C@@H](C)[C@@H]1O | 0.11 µM (≈ 0.0629 µg/mL) | 0.11 µM (≈ 0.0629 µg/mL) | 0.11 µM (≈ 0.0629 µg/mL) | 0.05 µM (≈ 0.0286 µg/mL) | 0.05 µM (≈ 0.0286 µg/mL) | 14 µM (≈ 8 µg/mL) | 14 µM (≈ 8 µg/mL) | > 56 µM | Dose-dependent effect | >=2 |  |  |  | 
3 | C=C[C@]1(C)C[C@@H](OC(=O)CSCCN(CC)CC)[C@]2(C)[C@H](C)CC[C@]3(CCC(=O)[C@H]32)[C@@H](C)[C@@H]1O [TIAMULIN] | 0.82 µM (≈ 0.405 µg/mL) | 0.82 µM (≈ 0.405 µg/mL) | 0.82 µM (≈ 0.405 µg/mL) | 0.2 µM (≈ 0.0988 µg/mL) | 0.2 µM (≈ 0.0988 µg/mL) | 52.5 µM (≈ 25.9 µg/mL) | 3.28 µM (≈ 1.62 µg/mL) | 52.5 µM (≈ 25.9 µg/mL) | Dose-dependent effect | 1 | 25.9 mg/kg | Dose-dependent effect | inactive | Activity (Staphylococcus aureus [14]): 1.1 log10CFU/ml; Activity (Staphylococcus aureus [15]): Active; Activity (Staphylococcus aureus [16]): Active
